Screens: PubChem, Broad Institute
SIRT5 inh: inhibitors of human sirtuin-5 desuccinylase. Q9NXA8. Purified SirT5, succinyl-peptide AMC, trypsin-coupled fluorescence. inhibition, % at 15 µM. 330,000 compounds, 1.1% hits. AID 652115; in the data active = inhibition above about 15%
S100A4 MyoIIA: S100A4-myosin IIA interaction inhibition. S100A4/TAMRA-MyoIIA peptide fluorescence polarization. 360,000 compounds, 0.14% hits. P26447. inhibition, % at 10.7 µM;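 active = mean inhibition of at least 70% across replicates, with every replicate also reaching that level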
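assay system = human S100A4 monomer with TAMRA-labelled myosin IIA peptide | also added = labelled myosin peptide probe, 5 nM | incubation = 5 min between mix addition and reading | control set = DMSO and TFP controls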
E-selectin induc: induces E-selectin expression in human endothelial cells; HUVEC E-selectin immunofluorescence imaging; normalized: neutral wells 0, TNF-alpha wells 100; 260,000 compounds, 0.37% hits; AID 686992; activation, % at 7.58 µM; P16581;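 active = mean E-selectin-positive cell signal at least 10% of the positive control, reached in at least 60% of replicates, without over 20% cell loss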
Target sequence (P16581 whole entry, looked up): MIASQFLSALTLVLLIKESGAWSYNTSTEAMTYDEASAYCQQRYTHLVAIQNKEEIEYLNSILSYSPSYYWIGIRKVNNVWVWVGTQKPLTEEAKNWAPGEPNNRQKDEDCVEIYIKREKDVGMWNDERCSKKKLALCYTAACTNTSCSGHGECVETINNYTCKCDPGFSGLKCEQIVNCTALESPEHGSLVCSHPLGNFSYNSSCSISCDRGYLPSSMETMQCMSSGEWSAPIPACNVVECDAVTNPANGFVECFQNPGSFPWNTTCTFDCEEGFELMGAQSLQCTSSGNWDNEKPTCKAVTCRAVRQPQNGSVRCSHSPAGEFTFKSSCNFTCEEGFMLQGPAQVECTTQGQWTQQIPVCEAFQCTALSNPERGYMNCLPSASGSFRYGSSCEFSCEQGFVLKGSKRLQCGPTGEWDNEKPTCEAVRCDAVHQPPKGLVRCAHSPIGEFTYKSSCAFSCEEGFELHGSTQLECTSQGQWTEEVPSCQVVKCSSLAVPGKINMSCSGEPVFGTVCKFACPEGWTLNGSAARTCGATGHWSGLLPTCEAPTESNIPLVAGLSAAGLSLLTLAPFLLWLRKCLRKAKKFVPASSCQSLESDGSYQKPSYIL
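Test system: HUVEC | Signal: Immunofluorescence imaging | Read-out: Percent E-selectin-positive cells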
ERAP1 HTS inh: inhibitors of human ERAP1 aminopeptidase | inhibition, % at 10.7 µM | 340,000 compounds, 0.15% hits | recombinant ERAP1, Leu-AMC fluorescence, 60 min;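 active = mean replicate inhibition of at least 30%, or all replicates individually reaching that 30% level; inactive = mean below 30% and not every replicate reaching it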;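 note: 0% = neutral control wells and 100% = L-leucinethiol positive control wells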
Ecoli rRNA inh: inhibitors of bacterial rRNA selective over humanized ribosomes; E. coli WT GFP vs humanized-ribosome RFP mutants, fluorescence, 24 h; stronger effect = lower value; DMSO median 0, no signal -100; GFP signal change (wild-type ribosome), % (no concentration beside the values); 350,000 compounds, 1.6% hits; AID 720706;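 active = significant combined selectivity score with lowered wild-type GFP, culture density cut under 30%, mutant RFP and density less affected; inactive = any of these conditions unmet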
MLL AF4-AF9 inh: inhibitors of human MLL-AF4/AF9 interaction. 350,000 compounds, 0.47% hits. P42568. AlphaScreen, biotin-AF4 peptide binding to FLAG-AF9. inhibition, % at 10 µM. AID 651704;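 active = every replicate reaching a set inhibition limit, whatever the replicate mean, cut at about 25% in these data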;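 note: 0% = plate neutral control median and 100% = total signal loss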
An asterisk follows results filed as active; · = not tested or not shown; ! = not confirmed by another sample. Hits are enriched below; roughly 3.4% of the tested compounds scored in any of these assays.

SMILES | SIRT5 inh | S100A4 MyoIIA | E-selectin induc | ERAP1 HTS inh | Ecoli rRNA inh | MLL AF4-AF9 inh
COc1ccc(/C=N/NC(=O)c2cc(-c3ccc4c(c3)OCO4)n[nH]2)cc1OC | -3.6 | -1.4 | · | -0.7 | -20.2* | -0.6
CO[C@H]1CN(C)C(=O)c2cc(NS(=O)(=O)c3cn(C)cn3)ccc2OC[C@@H](C)N(C)C[C@H]1C | · | · | -0.4 | · | 1.6 | ·
COCCNC(=O)C[C@H]1C[C@H]2c3cc(NC(=O)C4CCOCC4)ccc3O[C@H]2[C@@H](CO)O1 | · | · | · | · | 2.9 | ·
Cc1ccc2cc(CN(Cc3cccs3)Cc3nnnn3CC3CCCO3)c(=O)[nH]c2c1 (centres undefined) | -1.0 | -4.3 | · | -0.3 | -28.9* | 4.8
CC(=O)c1cccc(NC(=O)C2=CC(c3ccco3)=NS(=O)(=O)N2C)c1 | 0.1 | -0.1 | · | 9.1 | 3.9 | -8.1
C[C@@H]1CN([C@@H](C)CO)C(=O)c2cccc(NC(=O)c3ccc(-c4nccs4)cc3)c2O[C@H]1CN(C)S(C)(=O)=O | -1.7 | -4.3 | -5.3 | 3.5 | -0.2 | -2.0
CC(C)C#Cc1cnc2c(c1)C(=O)N([C@@H](C)CO)C[C@H](C)[C@H](CN(C)C(=O)Nc1ccccc1F)O2 | 1.0 | -1.9 | 0.7 | -1.4 | -2.2 | -4.4
CCCCCNc1nc2sc3c(c2c(=O)n1-c1cccc(Cl)c1)CCN(C)C3 | · | -8.1 | 41.6* | · | -22.5 | 0.2
C[C@@H]1CCCCO[C@@H](CN(C)CC2CCCCC2)[C@H](C)CN([C@H](C)CO)C(=O)c2cc(NC(=O)Nc3ccccc3)ccc2O1 | 0.2 | 15.3 | -0.2 | -3.8 | 5.0 | 7.8
CN(C)C(=O)c1ccc(-c2ccc(C3[C@@H]4CN(C(=O)Cc5ccccc5)C[C@H]3N4)cc2)cc1 (some centres undefined) | 17.0*! | -17.6 | -0.7 | -0.7 | 1.6 | -7.9
Cc1ccc(S(=O)(=O)N(C)C[C@@H]2Oc3c(NC(=O)C4CCCCC4)cccc3C(=O)N([C@H](C)CO)C[C@@H]2C)cc1 | 8.2 | 108.7* | · | -6.0 | 4.2 | -3.8
CC(C(=O)NCc1cccs1)N1C(=O)c2ccccc2C1=O (centres undefined) | 18.8* | -1.1 | · | 4.5 | 15.4 | ·
CCOC(=O)c1c(C)n(C)c2ccc(OCC(O)CN3CCN(C)CC3)cc12 (centres undefined) | · | 6.3 | · | · | 0.3 | 7.5
CN(C)C(=O)c1ccc(-c2ccc(C3[C@H]4CNC[C@@H]3N4CC3CCCCC3)cc2)cc1 (some centres undefined) | · | · | 0.0 | · | -3.2 | ·
COc1ccc(S(=O)(=O)N(C)C[C@H]2OCCCC[C@@H](C)Oc3ccc(NS(=O)(=O)c4ccc(F)cc4)cc3C(=O)N([C@@H](C)CO)C[C@H]2C)cc1 | 18.1* | -16.0 | -0.1 | 0.5 | -0.3 | -1.2
COc1ccc(-c2csc3nc(-c4ccc(C)cc4)oc(=O)c23)cc1OC | 4.8 | -3.7 | · | -3.4 | 7.8 | 3.2
O=[N+]([O-])c1cc([N+](=O)[O-])c(Oc2ccc(F)cc2F)cc1NN1CCCCC1 | 17.5* | 1.8 | 0.0 | -2.0 | 12.6 | -1.4
C=CCNC(=S)NC(=O)c1oc2ccccc2c1C | -8.6 | -11.3 | 48.8* | 0.3 | 13.9 | -1.5
CCCNC(=O)N1c2ccccc2Sc2ccccc21 | -3.2 | -0.3 | · | 0.3 | -17.8 | -1.9
C[C@H](CO)N1C[C@H](C)[C@H](CN(C)Cc2ccc(C(=O)Nc3ccccc3N)cc2)OCc2cnnn2CCCC1=O | -3.4 | -0.6 | -0.2 | 0.3 | -1.3 | 4.0
O=C(COc1ccccc1/C=C\c1[nH]c(=O)[nH]c(=O)c1[N+](=O)[O-])Nc1ccccc1 | -1.9 | 6.8 | 0.7 | -1.3 | -31.1* | -3.1
COc1ccc(NC(=S)N(Cc2ccc(Cl)cc2)Cc2ccc(C(=O)O)cc2)cc1Cl | -0.1 | -12.3 | 0.1 | 2.2 | -32.4* | -1.0
CCOC(=O)c1ccsc1NC(=O)CCS(=O)(=O)c1ccccc1 | -5.9 | -3.9 | 1.8 | -1.8 | -10.3 | -1.2
COc1cccc(NC2=C(C#N)C(=O)NC(c3cccc(OC)c3O)S2)c1 (centres undefined) | 5.1 | -16.1 | · | · | 0.4 | -0.2
O=C(CN1C2CCCC1CC(NC(=O)c1ccccc1)C2)Nc1ccccc1C(F)(F)F (centres undefined) | -2.1 | -3.7 | · | -0.3 | -41.0* | 0.4
CC(C)NC(=O)N(C)C[C@H]1Oc2cc(C3=CCCC3)ccc2S(=O)(=O)N([C@@H](C)CO)C[C@@H]1C | 1.4 | -7.7 | -0.1 | 2.9 | 0.4 | -10.2
O=C(Nc1cc(F)ccc1F)N1CC(=O)N2[C@H](CO)[C@H](c3ccc(C#CC4CCCCC4)cc3)[C@@H]2C1 | 17.2* | 35.2 | -0.2 | -1.1 | 2.9 | 1.8
